Screening results as filed in PubChem.
A selection: hits, their analogues and other compounds. The true share with any hit is near 2.1%.
CHRM1 agonist – human M1 muscarinic receptor agonism; hit rate 0.33% among 360,000; CHO-K1 hM1, Fluo-8 calcium fluorescence, agonist mode; 0% DMSO, 100% acetylcholine EC100; AID 588814; activation, % at 3 µM; P11229;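 active = activation above the run's mean compound activation plus 3 SD, cut at about 16% in these data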;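 note: peak over basal fluorescence ratio within a 140 s kinetic read after compound addition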
CHRM1 PAM – potentiates human M1 receptor response to acetylcholine; P11229; CHO-K1 hM1, Fluo-8 calcium fluorescence, ACh EC20; 0% = ACh EC20, 100% = maximal ACh; activation, % at 3 µM; hit rate 0.088% among 360,000; in the data active = activation above about 19%, passing the limit was not always enough
M5 antag – antagonists of human muscarinic M5 receptor (CHRM5); P08912; CHO-hM5 cells, Fluo-8 calcium fluorescence, ACh EC80; inhibition, % at 3 µM; hit rate 0.59% among 360,000;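 active = inhibition above a per-plate cutoff, the mean of that plate's test compounds plus 3 SD, cut at about 27% in these data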;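 note: 0% = acetylcholine EC80 with DMSO and 100% = DMSO without agonist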
Target sequence (P08912 whole entry, looked up): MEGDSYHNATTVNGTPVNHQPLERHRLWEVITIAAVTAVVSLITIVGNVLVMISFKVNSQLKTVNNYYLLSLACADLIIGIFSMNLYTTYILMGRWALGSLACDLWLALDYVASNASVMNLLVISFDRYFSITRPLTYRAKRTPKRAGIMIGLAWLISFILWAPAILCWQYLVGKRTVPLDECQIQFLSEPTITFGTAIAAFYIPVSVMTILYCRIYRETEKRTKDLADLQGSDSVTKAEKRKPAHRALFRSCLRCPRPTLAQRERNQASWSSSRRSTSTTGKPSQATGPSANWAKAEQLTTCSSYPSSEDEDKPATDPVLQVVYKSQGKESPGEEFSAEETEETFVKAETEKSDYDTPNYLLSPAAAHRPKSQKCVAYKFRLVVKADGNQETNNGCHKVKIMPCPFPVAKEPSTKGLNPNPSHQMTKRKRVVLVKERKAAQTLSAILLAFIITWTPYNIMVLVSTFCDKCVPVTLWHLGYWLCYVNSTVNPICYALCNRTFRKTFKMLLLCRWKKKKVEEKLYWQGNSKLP
M5 PAM – potentiates acetylcholine response at human M5 receptor; CHO-K1 hM5, Fluo-8 calcium, ACh EC20 PAM; 0% = ACh EC20, 100% = ACh EC100; hit rate 0.3% among 360,000; activation, % at 3 µM; P08912;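 active = activation above the run cutoff, the mean activation of all test compounds plus 3 SD, cut at about 18% in these data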
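Assay system – human M5 receptor in CHO-K1 cells · Read-out – % activation, ACh-normalized · Technique – Fluo-8 calcium fluorescence · Dosing – single-point, 3 µM nominal · Incubation – Fluo-8 loading 80 min at 37 °C plus 30 min room temperature · Repeats – singlicate, one well per test compound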
M5 ag – agonists of human muscarinic M5 receptor (CHRM5); P08912; AID 624037; CHO-K1 hM5 cells, Fluo-8 calcium fluorescence; 0% DMSO wells, 100% maximal acetylcholine response; activation, % at 3 µM; hit rate 0.19% among 360,000;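 active = activation above the run's mean over test compounds plus 3 SD, cut at about 23% in these data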;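 note: signal is peak over basal fluorescence ratio across the kinetic read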
CHRM1 antagonist – human CHRM1 antagonism; CHO-K1 hM1, Fluo-8 calcium fluorescence, ACh EC80 antagonist; AID 588852; inhibition, % at 3 µM; hit rate 1.3% among 360,000;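 active = percent inhibition above its own plate's cutoff, namely the mean of that plate's compound wells plus 3 SD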;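 note: peak over basal fluorescence ratio during 140 s after agonist addition; 0% = ACh EC80 plus DMSO and 100% = DMSO alone without agonist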
Starred values were filed as active, the others as inactive.

`Cc1ccccc1N1CCN(C(=O)C2CCCCC2)CC1` gave CHRM1 agonist -4, CHRM1 PAM 5, M5 antag -2, M5 PAM 3, M5 ag 0 and CHRM1 antagonist -16.
Screening COc1cc2c(cc1NC(=O)Nc1ccc(C)cc1)oc1ccccc12 returned CHRM1 agonist -5, CHRM1 PAM 4, M5 antag -7, M5 PAM -3, M5 ag -8 and CHRM1 antagonist -7.
For C[C@H]1CN([C@@H](C)CO)C(=O)CCCn2nncc2CO[C@H]1CN(C)C(=O)C1CCCCC1 the results were CHRM1 agonist -2, CHRM1 PAM 12, M5 antag 1, M5 PAM -1, M5 ag 0 and CHRM1 antagonist -23.
Screening COc1ccc(N=Nc2ccc3ccccc3c2)c(O)c1 returned CHRM1 agonist 8, CHRM1 PAM 20, M5 antag -7, M5 PAM 7, M5 ag 2 and CHRM1 antagonist -1.
For CCN(C(=O)CSc1nc2cc(C(=O)O)ccc2c(=O)n1Cc1ccccc1)c1ccccc1 the results were CHRM1 agonist -2, CHRM1 PAM 11, M5 antag 13, M5 PAM -1, M5 ag 3 and CHRM1 antagonist -17.
COc1cc(OC)c(-c2c3cc(O)c(=O)cc-3oc3cc(O)c(O)cc23)cc1OC was read as CHRM1 agonist 385*, CHRM1 PAM -28, M5 antag 54*, M5 PAM -20, M5 ag 326* and CHRM1 antagonist 74*.
Cc1ccc(S(=O)(=O)c2cccc(S(=O)(=O)N3CCCC3)c2)cc1S(=O)(=O)N1CCCC1 was read as CHRM1 agonist -1, CHRM1 PAM -20, M5 antag 17, M5 PAM -16, M5 ag -5 and CHRM1 antagonist 55*.
Nc1ncnc(Nc2ccc(F)c(Cl)c2)n1 was read as CHRM1 agonist -4, CHRM1 PAM 19, M5 antag -2, M5 PAM 12, M5 ag 0 and CHRM1 antagonist -13.
For CN(C)C1(CNC(=S)Nc2ccccc2C(F)(F)F)CCCCC1 the results were CHRM1 agonist 50*, CHRM1 PAM -6, M5 antag -1, M5 PAM 3, M5 ag -9 and CHRM1 antagonist 6.
Screening Cc1cccc(C)c1NC(=O)C[n+]1cc(-c2ccccc2)n2c1CCC2 returned CHRM1 agonist -9, CHRM1 PAM -4, M5 antag 4, M5 PAM 1, M5 ag -20 and CHRM1 antagonist 15.
Screening CC1=C([N+](=O)[O-])C(c2ccccc2Cl)NC(=O)N1 (configuration not stated) returned CHRM1 agonist -4, CHRM1 PAM 4, M5 antag -5, M5 PAM 5, M5 ag -3 and CHRM1 antagonist -10.
Screening CCNC(=S)NC1CC2CCCC(C1)N2CCc1ccccc1 (configuration not stated) returned CHRM1 agonist -8, CHRM1 PAM -27, M5 antag 69*, M5 PAM -34, M5 ag -23 and CHRM1 antagonist 72*.
Screening COC(=O)c1ccc(NC(=O)CCc2nnc3ccc(NCc4ccco4)nn23)cc1 returned CHRM1 agonist 8, CHRM1 PAM 10, M5 antag 0, M5 PAM 0, M5 ag -4 and CHRM1 antagonist 8.
Cc1cc(C)c(C(N)=O)c(Nc2cccc(Cl)c2)n1 was read as CHRM1 agonist -4, CHRM1 PAM -4, M5 antag -3, M5 PAM -4, M5 ag 0 and CHRM1 antagonist 4.
`COc1cc(OC)c(Nc2cc(C)nc3nc(C)nn23)cc1Cl` gave CHRM1 agonist -3, CHRM1 PAM 2, M5 antag -1, M5 PAM -2, M5 ag 2 and CHRM1 antagonist 103*.
`C=CCn1c(-c2csc3c2CCC(C)C3)n[nH]c1=S` (configuration not stated) gave CHRM1 agonist -13, CHRM1 PAM -13, M5 antag -5, M5 PAM -2, M5 ag -8 and CHRM1 antagonist 0.
`CCSc1ccccc1C(=O)NCCCn1ccnc1` gave CHRM1 agonist -3, CHRM1 PAM -1, M5 antag 0, M5 PAM 1, M5 ag -3 and CHRM1 antagonist 3.
`CC(C)C1CC(CCN)(c2ccccc2)CCO1` (configuration not stated) gave CHRM1 agonist -5, CHRM1 PAM -12, M5 antag 7, M5 PAM 2, M5 ag -12 and CHRM1 antagonist 74*.
COc1ccccc1Nc1nc(N)nc(CN2CCCCCC2)n1 was read as CHRM1 agonist -6, CHRM1 PAM -2, M5 antag -11, M5 PAM 3, M5 ag -2 and CHRM1 antagonist 8.
Nc1nnnn1N=C1CCCCC1 was read as CHRM1 agonist 1, CHRM1 PAM 3, M5 antag 7, M5 PAM 29*, M5 ag -1 and CHRM1 antagonist 12.
Screening CCOC(=O)N1CCN(C(=O)Cc2c(C(=O)O)n(C)c3ccccc23)CC1 returned CHRM1 agonist 28*, CHRM1 PAM 1, M5 antag -15, M5 PAM 4, M5 ag 7 and CHRM1 antagonist -5.
Nc1nc(Nc2ccccc2)sc1C(=O)c1ccccc1 was read as CHRM1 agonist 16*, CHRM1 PAM 24, M5 antag -1, M5 PAM 9, M5 ag 33* and CHRM1 antagonist -19.
`Cc1cc(C(=S)N2CCOCC2)c(C)n1-c1ccc(Cl)cc1` gave CHRM1 agonist -8, CHRM1 PAM -25, M5 antag -4, M5 PAM -1, M5 ag -5 and CHRM1 antagonist 29*.
CCC(C)Sc1cccc(-c2nc3cc(C)ccn3c2NCc2ccccc2)c1 (configuration not stated) was read as CHRM1 agonist -8, CHRM1 PAM -20, M5 antag 17, M5 PAM -26, M5 ag -7 and CHRM1 antagonist 43*.
CN(C)/C=C1\C=C2C(=O)c3ccccc3N2C1=O was read as CHRM1 agonist 141*, CHRM1 PAM -17, M5 antag 25, M5 PAM -23, M5 ag 110* and CHRM1 antagonist 34.
CCOC(=O)C1=CCC(c2cccc(C)c2)N(S(=O)(=O)c2ccc(C)cc2)C1 (configuration not stated) was read as CHRM1 agonist -3, CHRM1 PAM -7, M5 antag 9, M5 PAM -10, M5 ag 0 and CHRM1 antagonist 15.
CCOC(=O)NC(=O)/C(C#N)=C/c1ccc(N(C)C)cc1 was read as CHRM1 agonist 3, CHRM1 PAM 8, M5 antag 7, M5 PAM -6, M5 ag 10 and CHRM1 antagonist -4.
